For experiment [1], the target named is T1, Polyunsaturated fatty acid lipoxygenase ALOX15 (Homo sapiens) (UniProt P16050).
T1 sequence (whole entry): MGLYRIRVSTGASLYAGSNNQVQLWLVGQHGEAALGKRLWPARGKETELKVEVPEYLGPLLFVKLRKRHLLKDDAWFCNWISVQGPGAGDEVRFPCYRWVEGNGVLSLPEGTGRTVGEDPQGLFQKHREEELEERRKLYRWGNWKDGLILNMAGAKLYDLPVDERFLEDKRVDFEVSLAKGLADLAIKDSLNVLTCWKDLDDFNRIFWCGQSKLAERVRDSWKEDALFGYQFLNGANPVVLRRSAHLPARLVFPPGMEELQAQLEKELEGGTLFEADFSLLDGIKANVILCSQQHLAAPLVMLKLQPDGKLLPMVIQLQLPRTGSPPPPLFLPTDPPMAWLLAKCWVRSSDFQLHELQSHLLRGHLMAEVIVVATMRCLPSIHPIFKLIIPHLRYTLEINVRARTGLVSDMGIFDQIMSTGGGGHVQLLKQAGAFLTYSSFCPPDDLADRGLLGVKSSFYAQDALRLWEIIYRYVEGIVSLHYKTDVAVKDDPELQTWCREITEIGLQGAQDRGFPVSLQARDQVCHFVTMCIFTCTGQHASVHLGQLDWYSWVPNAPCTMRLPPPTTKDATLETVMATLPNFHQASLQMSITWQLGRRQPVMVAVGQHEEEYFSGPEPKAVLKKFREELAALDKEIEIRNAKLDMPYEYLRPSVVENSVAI
Description: Activation of 15-LOX in human whole blood assessed as reduction in TXB2 production at 100 uM pre-incubated for 20 mins before stimulation with LPS and A23187 for 120 mins in presence of 2 uM 5-LOX inhibitor Zileuton by LC-MS/MS method. Format: tissue-based. The essentials:
(§1)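 Human blood preincubated 20 min at 37 °C with DMSO vehicle or compound in DMSO. LPS added at 100 μg/mL for 24 h at 37 °C, then A23187 at 20 μg/mL final. Samples frozen in liquid nitrogen at time points, lysed by freeze–thaw, with PGB2 internal standard. Analysed by C18 LC-MRM MS, negative ion. Change = control-normalized concentration minus 1, ×100%; 120 min value from AUC.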

The target in experiment [2] is T2, Polyunsaturated fatty acid lipoxygenase ALOX15 (Homo sapiens, UniProt P16050).
T2 sequence (P16050 whole entry): T1 sequence (whole entry)
Description: Binding affinity to wild-type His6-tagged human 15-LOX expressed in Escherichia coli Rosetta DE3 by SPR assay. The essentials:
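15-LOX amine-coupled to a CM5 chip at 800 RU, 25 °C, in PBS-P pH 7.4. Compound concentrations in 5% DMSO injected serially; regenerated by buffer washing. KD from Hill fit of response units.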
On the technique in general: Surface plasmon resonance follows binding to a sensor surface in real time, without labels.

Experiment [3] has as its target T1, Polyunsaturated fatty acid lipoxygenase ALOX15 (Homo sapiens). The experiment can be described thus: Activation of 15-LOX in human whole blood assessed as reduction in 5-HETE production at 100 uM pre-incubated for 20 mins before stimulation with LPS and A23187 for 120 mins in presence of 2 uM […] inhibitor Zileuton by LC-MS/MS method. The format is tissue-based. The essentials: as §1

Experiment [4] has the same target. The experiment can be described thus: Activation of 15-LOX in human whole blood assessed as 13-HODE production at 100 uM pre-incubated for 20 mins before stimulation with LPS and A23187 for 120 mins in presence of 2 uM 5-LOX inhibitor Zileuton by LC-MS/MS method. The format is tissue-based. The essentials:
as §1

Experiment [5] has as its target T3, Polyunsaturated fatty acid 5-lipoxygenase (Homo sapiens) (UniProt P09917).
T3 sequence (whole entry): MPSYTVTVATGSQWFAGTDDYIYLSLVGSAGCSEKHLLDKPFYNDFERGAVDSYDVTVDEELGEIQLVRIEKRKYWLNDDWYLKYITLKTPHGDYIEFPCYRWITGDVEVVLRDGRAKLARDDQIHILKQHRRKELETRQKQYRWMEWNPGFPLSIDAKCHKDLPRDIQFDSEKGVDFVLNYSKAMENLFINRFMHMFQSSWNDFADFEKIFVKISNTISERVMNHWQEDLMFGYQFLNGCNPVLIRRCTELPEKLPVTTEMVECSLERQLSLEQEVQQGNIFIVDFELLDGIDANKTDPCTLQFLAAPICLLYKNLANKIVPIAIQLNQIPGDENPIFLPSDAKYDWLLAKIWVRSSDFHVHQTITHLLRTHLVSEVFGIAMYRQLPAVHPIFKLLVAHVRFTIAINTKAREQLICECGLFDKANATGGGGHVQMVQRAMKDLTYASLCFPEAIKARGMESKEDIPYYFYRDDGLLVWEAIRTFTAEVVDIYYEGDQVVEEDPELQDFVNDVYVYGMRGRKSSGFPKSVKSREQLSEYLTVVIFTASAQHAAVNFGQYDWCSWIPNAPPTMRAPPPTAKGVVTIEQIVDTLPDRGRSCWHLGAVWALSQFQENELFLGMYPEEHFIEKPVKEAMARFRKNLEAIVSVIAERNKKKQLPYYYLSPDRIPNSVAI
The experiment can be described thus: Inhibition of human 5-LOX expressed in Escherichia coli BL21-DE3 of assessed as reduction in H2DCFDA oxidation at 100 uM using arachidonic acid substrate incubated for 5 mins by fluorescence spectrophotometry. The essentials: (§2)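 Human 5-LOX activity followed as AA-driven oxidation of H2DCFDA to fluorescent dichlorofluorescein (ex 500/em 520 nm), recorded for 5 min. Compound handled as in the 15-LOX assay.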

Experiment [6] addresses T1, Polyunsaturated fatty acid lipoxygenase ALOX15 (Homo sapiens). The experiment can be described thus: Activation of 15-LOX in human whole blood assessed as increase in 15-HETE production at 100 uM pre-incubated for 20 mins before stimulation with LPS and A23187 for 120 mins in presence of 2 uM […] inhibitor Zileuton by LC-MS/MS method. Format: tissue-based. The essentials: as §1

The target in a further experiment is T4, Prostaglandin E synthase (Homo sapiens, UniProt O14684).
T4 sequence (O14684 whole entry): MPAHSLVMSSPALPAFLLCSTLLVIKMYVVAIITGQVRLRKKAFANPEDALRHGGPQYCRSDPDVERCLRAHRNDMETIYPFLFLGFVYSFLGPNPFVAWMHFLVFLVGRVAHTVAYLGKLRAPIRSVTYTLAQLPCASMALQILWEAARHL
Description: Inhibition of mPGES-1 (unknown origin) assessed as reduction in conversion of PGH2 to PGE2 by EIA method. The essentials:
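mPGES-1 activity taken as conversion of PGH2 to PGE2, with PGE2 measured by EIA. Compound handled as in the 15-LOX assay.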

The target of experiment [7] is T3, Polyunsaturated fatty acid 5-lipoxygenase (Homo sapiens). The experiment can be described thus: Activation of human 5-LOX assessed as H2DCFDA oxidation at 100 uM using arachidonic acid substrate incubated for 5 mins by fluorescence assay. The essentials: as §2
The target in experiment [8] is T1, Polyunsaturated fatty acid lipoxygenase ALOX15 (Homo sapiens). The experiment can be described thus: Activation of 15-LOX in human whole blood assessed as increase in 13-HODE production at 100 uM pre-incubated for 20 mins before stimulation with LPS and A23187 for 120 mins in presence of 2 uM […] inhibitor Zileuton by LC-MS/MS method. Format: tissue-based. The essentials:
as §1

Each structure is given as a SMILES string. The source made the active and inactive calls. No cut-off for these calls is given here. Bounds are passed on as bounds.

A word on the Kd: it is the free concentration of one partner at which half of the binding sites on the other are occupied at equilibrium, for simple one-to-one binding. Read a low Kd as a tighter complex. What is called inhibition is the change of the read-out against control, counted positive when it falls. The IC50 is the midpoint of a concentration-inhibition curve. `CN1CCN(CC(=O)N2N=C3/C(=C/c4ccccc4)CCCC3C2c2ccccc2)CC1` (centres undefined): the result in [1], in [3], in experiment [6] and in [8] was Active. In experiment [2], this compound gave a dissociation constant Kd of 3.9 µM. Further, the Activity was 67% in [4] and below 5% in [7]. Besides, the inhibition in experiment [5] was below 5%. Besides, at Prostaglandin E synthase, the IC50 turned out to be 20 µM.
